From ChEMBL document CHEMBL1151714 (J Med Chem, 2008)
Calls of active or inactive are those of the source. No cut-off for these calls is given here.

Legend:
[1] = system: MDA-MB-231; assay: Reversal of human XIAP BIR3-mediated suppression of cytochrome c-induced caspase-3/-7 activity in human MDA-MB-231 cell lysate by cell free functional assay
Summary of the method: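 Caspase-3/-7 in cell lysates was activated by adding cytochrome c and dATP. Recombinant XIAP BIR3 protein at 0.5 μM was used to suppress activation, and recovery of caspase-3/-7 activity was measured across compound doses. Activity was read at the 30-minute time point and expressed relative to maximum activation.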

[2] = system: MDA-MB-231; assay: Induction of cIAP1 degradation in human MDA-MB-231 cells at 10 nM after 24 hrs by Western blotting; assay type: functional, cell-based
Summary of the method: (§1)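 MDA-MB-231 cells were exposed to a range of concentrations for 24 hours. Whole-cell levels of cIAP-1, cleaved PARP and cleaved caspase-3 were then probed by Western blot.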

[3] = system: MDA-MB-231; assay: Induction of PARP cleavage in human MDA-MB-231 cells at 100 nM after 24 hrs by Western blotting; assay type: functional, cell-based; summary of the method: as §1
[4] = system: MDA-MB-231; assay: Induction of caspase 3 processing in human MDA-MB-231 cells at 100 nM after 24 hrs by Western blotting; assay type: functional, cell-based; summary of the method: as §1
[5] = system: Rattus norvegicus; assay: Cmax in Sprague-Dawley rat at 30 mg/kg, po; assay type: ADME, organism-based; parameters: dose 30 mg/kg, route oral; conditions: in vivo
[6] = system: Rattus norvegicus; assay: Half life in Sprague-Dawley rat at 30 mg/kg, po; assay type: ADME, organism-based; parameters: dose 30 mg/kg, route oral; conditions: in vivo
Summary of the method: (§2)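 Rat pharmacokinetics after a single oral dose. Compounds were given at 25 or 30 mg/kg. Cmax, elimination half-life and AUC(0-∞) were determined, and oral bioavailability was calculated. Values are reported as mean ± deviation.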

[7] = system: Rattus norvegicus; assay: AUC (0 to infinity) in Sprague-Dawley rat at 30 mg/kg, po; assay type: ADME, organism-based, Plasma; parameters: dose 30 mg/kg, route oral, time infinity; conditions: in vivo
Summary of the method: (§3)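 Rats were given a single oral dose of 25 or 30 mg/kg. Maximum plasma concentration (Cmax), elimination half-life and AUC(0-∞) were derived. Oral bioavailability was also reported.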

[8] = system: Rattus norvegicus; assay: Bioavailability in Sprague-Dawley rat at 30 mg/kg, po; assay type: ADME, organism-based; conditions: in vivo; summary of the method: as §2
[9] = system: Rattus norvegicus; assay: Cmax in Sprague-Dawley rat at 25 mg/kg, po; assay type: ADME, organism-based; parameters: dose 25 mg/kg, route oral; conditions: in vivo
[10] = system: Rattus norvegicus; assay: Half life in Sprague-Dawley rat at 25 mg/kg, po; assay type: ADME, organism-based; parameters: dose 25 mg/kg, route oral; conditions: in vivo; summary of the method: as §2
[11] = system: Rattus norvegicus; assay: AUC (0 to infinity) in Sprague-Dawley rat at 25 mg/kg, po; assay type: ADME, organism-based, Plasma; parameters: time infinity, dose 25 mg/kg, route oral; conditions: in vivo; summary of the method: as §3
[12] = system: Rattus norvegicus; assay: Bioavailability in Sprague-Dawley rat at 25 mg/kg, po; assay type: ADME, organism-based; conditions: in vivo; summary of the method: as §2
[13] = molecular target: Baculoviral IAP repeat-containing protein 3 (Homo sapiens, UniProt Q13489); assay: Displacement of fluorescently tagged SM5F from human cIAP-2 BIR3 expressed in Escherichia coli BL21 cells by fluorescence polarization assay
Chain of Baculoviral IAP repeat-containing protein 3 (Q13489 whole entry): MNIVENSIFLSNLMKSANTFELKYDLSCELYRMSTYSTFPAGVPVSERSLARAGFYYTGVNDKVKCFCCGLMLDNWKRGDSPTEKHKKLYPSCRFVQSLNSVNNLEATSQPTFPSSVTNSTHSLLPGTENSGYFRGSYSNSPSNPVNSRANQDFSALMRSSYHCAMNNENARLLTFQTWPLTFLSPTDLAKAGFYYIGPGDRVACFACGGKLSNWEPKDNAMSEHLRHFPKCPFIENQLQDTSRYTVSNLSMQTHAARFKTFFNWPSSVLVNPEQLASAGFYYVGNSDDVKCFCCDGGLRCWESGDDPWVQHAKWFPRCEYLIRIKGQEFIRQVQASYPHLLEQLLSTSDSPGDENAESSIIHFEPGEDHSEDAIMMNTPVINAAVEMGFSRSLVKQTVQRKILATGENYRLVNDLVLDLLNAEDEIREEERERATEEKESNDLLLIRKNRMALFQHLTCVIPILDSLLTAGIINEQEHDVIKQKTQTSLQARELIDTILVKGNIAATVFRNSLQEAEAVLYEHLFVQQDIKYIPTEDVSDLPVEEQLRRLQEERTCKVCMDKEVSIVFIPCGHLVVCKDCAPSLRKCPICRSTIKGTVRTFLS

[14] = system: MDA-MB-231; assay: cells; conditions: Homo sapiens, MDA-MB-231, 96 h

CN[C@@H](C)C(=O)N[C@H]1CN(C(=O)Cc2ccccc2)CC[C@H]2CC[C@@H](C(=O)NC(c3ccccc3)c3ccccc3)N2C1=O.Cl
Activity [1]: Dose-dependent effect | Activity [2]: Active | Activity [3]: Active | Activity [4]: Active | Cmax [5]: 532 nM | t1/2 [6]: 4.7 h | AUC [7]: 1985 µg/L | F [8]: 24%

CN[C@@H](C)C(=O)N[C@H]1CCCC[C@H]2CC[C@@H](C(=O)NC(c3ccccc3)c3ccccc3)N2C1=O.Cl
Cmax [9]: 545 nM | t1/2 [10]: 1.7 h | AUC [11]: 482 µg/L | F [12]: 14%

CN[C@@H](C)C(=O)N[C@H]1CN(C)CC[C@H]2CC[C@@H](C(=O)NC(c3ccccc3)c3ccccc3)N2C1=O
Ki [13]: 0.0175 µM

CN[C@@H](C)C(=O)N[C@H]1CN(Cc2ccccc2)CC[C@H]2CC[C@@H](C(=O)NC(c3ccccc3)c3ccccc3)N2C1=O
Ki [13]: 0.0098 µM

CN[C@@H](C)C(=O)N[C@H]1CNCC[C@H]2CC[C@@H](C(=O)NC(c3ccccc3)c3ccccc3)N2C1=O
Ki [13]: 0.0046 µM | IC50 [14]: 0.89 µM
